Calls of active or inactive are those of the source. The calls are words filed in the database; no cut-off is given here. Positions of bridges follow the written chain, without caps; N, C: chain ends. Residues, ends and D or L forms follow the SMILES beside them.
Tests used:
[1] = molecular target: T1, Lethal factor (Bacillus anthracis) (UniProt P15917); assay: (§1) Inhibition of Bacillus anthracis lethal factor protease preincubated for 30 mins prior to addition of substrate containing fluorescent proteins CyPet and YPet measured every 2 mins for 3 hrs by FRET assay
T1 sequence (whole entry): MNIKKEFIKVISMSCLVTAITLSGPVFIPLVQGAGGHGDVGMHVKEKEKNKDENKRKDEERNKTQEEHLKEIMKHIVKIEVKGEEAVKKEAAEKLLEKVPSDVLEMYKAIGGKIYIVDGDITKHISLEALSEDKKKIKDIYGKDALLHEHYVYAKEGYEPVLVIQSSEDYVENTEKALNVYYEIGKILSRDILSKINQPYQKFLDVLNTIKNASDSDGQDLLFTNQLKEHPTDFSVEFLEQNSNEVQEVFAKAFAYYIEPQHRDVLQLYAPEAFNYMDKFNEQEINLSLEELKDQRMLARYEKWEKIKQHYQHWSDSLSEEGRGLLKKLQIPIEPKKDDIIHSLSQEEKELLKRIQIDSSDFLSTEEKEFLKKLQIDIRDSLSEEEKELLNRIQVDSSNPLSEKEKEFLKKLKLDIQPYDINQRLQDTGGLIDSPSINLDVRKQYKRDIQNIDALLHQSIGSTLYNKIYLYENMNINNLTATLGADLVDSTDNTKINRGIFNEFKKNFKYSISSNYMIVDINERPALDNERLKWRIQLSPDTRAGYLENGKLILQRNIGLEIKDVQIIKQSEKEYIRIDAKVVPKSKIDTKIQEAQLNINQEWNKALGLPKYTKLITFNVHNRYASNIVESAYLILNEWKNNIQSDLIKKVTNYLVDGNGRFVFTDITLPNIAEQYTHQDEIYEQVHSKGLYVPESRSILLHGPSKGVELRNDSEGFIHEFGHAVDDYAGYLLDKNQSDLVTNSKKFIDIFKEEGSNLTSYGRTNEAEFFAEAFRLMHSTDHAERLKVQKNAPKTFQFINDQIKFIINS
Procedure, shortened: (§2)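 Preincubated with peptide from 1 nM to 10 μM for 30 min at room temperature. CyPet–YPet substrate (LF consensus sequence with (GGS)6 linkers) then added to a final 10 nM. FRET read every 2 min for 3 h with excitation at 405 nm and emission ratio It/I0 at 535 nm. Initial velocities fitted to log(inhibitor)–response with variable Hill slope. Run in triplicate.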

Lethal factor [2] = molecular target: T2, Lethal factor (Bacillus anthracis, UniProt P15917); assay: as §1; procedure, shortened: as §2
T2 sequence (P15917 whole entry): T1 sequence (whole entry)

[3] = molecular target: T1, Lethal factor (Bacillus anthracis); assay: Inhibition of Bacillus anthracis lethal factor protease up to 10 uM preincubated for 30 mins prior to addition of substrate containing fluorescent proteins CyPet and YPet measured every 2 mins for 3 hrs by FRET assay; procedure, shortened: as §2
HeLa = assay: Cytotoxicity against human HeLa cells up to 100 uM after 48 hrs by MTT assay; assay type: cell-based
Procedure, shortened: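 HeLa cells grown in DMEM with 10% FBS, penicillin and streptomycin at 37° C, 5% CO2. About 3 × 10^3 cells per well were seeded for 24 h, washed with PBS, then exposed to peptides in DMEM/10% FBS for 48 h at 37° C. MTT was added for 2 h and formazan dissolved in DMSO. Absorbance read at 595 nm with 670 nm background subtracted.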

Lethal factor [4] = molecular target: T2, Lethal factor

| SMILES | inhibition [1] | further results |
| --- | --- | --- |
| CC[C@H](C)[C@@H]1NC(=O)[C@@H]2CSSC[C@H](NC(=O)[C@H](CC(=O)O)NC(=O)[C@@H]3CSSC[C@H](NC1=O)C(=O)N[C@@H]([C@@H](C)O)C(=O)N[C@@H](CCCNC(=N)N)C(=O)NCC(=O)N[C@@H](Cc1ccccc1)C(=O)N3)C(=O)N[C@@H](CC(C)C)C(=O)N[C@H]1CSSC[C@H](NC(=O)[C@H](C(C)C)NC(=O)CNC(=O)[C@H](CCCNC(=N)N)NC(=O)[C@H](CCCNC(=N)N)NC1=O)C(=O)N[C@@H](CCCNC(=N)N)C(=O)N2 (cyclo(CDCLCRRGVCRCICTRGF); disulfide 1-14, 3-12, 5-10) | Dose-dependent effect |  |
| CC[C@H](C)[C@@H]1NC(=O)[C@@H]2CSSC[C@H](NC(=O)[C@H](CCCNC(=N)N)NC(=O)[C@@H]3CSSC[C@H](NC1=O)C(=O)N[C@@H]([C@@H](C)O)C(=O)N[C@@H](CCC(=O)O)C(=O)NCC(=O)N[C@@H](Cc1ccccc1)C(=O)N3)C(=O)N[C@@H](CC(C)C)C(=O)N[C@H]1CSSC[C@H](NC(=O)[C@H](C(C)C)NC(=O)CNC(=O)[C@H](CCCNC(=N)N)NC(=O)[C@H](CCCNC(=N)N)NC1=O)C(=O)N[C@@H](CCCNC(=N)N)C(=O)N2 (cyclo(CICTEGFCRCLCRRGVCR); disulfide 1-10, 3-8, 12-17) | Dose-dependent effect | IC50 (Lethal factor [2]): 3500 nM |
| CC[C@H](C)[C@@H]1NC(=O)[C@H](CS)NC(=O)[C@H](CCCNC(=N)N)NC(=O)[C@H](CS)NC(=O)[C@H](C(C)C)NC(=O)CNC(=O)[C@H](CCCNC(=N)N)NC(=O)[C@H](CCCNC(=N)N)NC(=O)[C@H](CS)NC(=O)[C@H](CC(C)C)NC(=O)[C@H](CS)NC(=O)[C@H](CCCNC(=N)N)NC(=O)[C@H](CS)NC(=O)[C@H](Cc2ccccc2)NC(=O)CNC(=O)[C@H](CCCNC(=N)N)NC(=O)[C@H]([C@@H](C)O)NC(=O)[C@H](CS)NC1=O (cyclo(CICTRGFCRCLCRRGVCR)) |  | inhibition [3]: inactive |
| CC[C@H](C)[C@@H]1NC(=O)[C@@H]2CSSC[C@H](NC(=O)[C@H](CCCNC(=N)N)NC(=O)[C@@H]3CSSC[C@H](NC1=O)C(=O)N[C@@H]([C@@H](C)O)C(=O)N[C@@H](CCCNC(=N)N)C(=O)NCC(=O)N[C@@H](Cc1ccccc1)C(=O)N3)C(=O)N[C@@H](CC(C)C)C(=O)N[C@H]1CSSC[C@H](NC(=O)[C@H](Cc3c[nH]c4ccccc34)NC(=O)CNC(=O)[C@H](CCCNC(=N)N)NC(=O)[C@H](CCCNC(=N)N)NC1=O)C(=O)N[C@@H](CCCNC(=N)N)C(=O)N2 (cyclo(CICTRGFCRCLCRRGWCR); disulfide 1-10, 3-8, 12-17) | Dose-dependent effect |  |
| CC[C@H](C)[C@@H]1NC(=O)[C@@H]2CSSC[C@H](NC(=O)[C@H](CCCNC(=N)N)NC(=O)[C@@H]3CSSC[C@H](NC1=O)C(=O)N[C@@H]([C@@H](C)O)C(=O)N[C@@H](CCCNC(=N)N)C(=O)NCC(=O)N[C@@H](Cc1ccccc1)C(=O)N3)C(=O)N[C@@H](CC(C)C)C(=O)N[C@H]1CSSC[C@H](NC(=O)[C@H](Cc3c[nH]c4ccccc34)NC(=O)[C@H](CCCNC(=N)N)NC(=O)[C@H](CCCNC(=N)N)NC(=O)[C@H](CCCNC(=N)N)NC1=O)C(=O)N[C@@H](CCCNC(=N)N)C(=O)N2 (cyclo(CICTRGFCRCLCRRRWCR); disulfide 1-10, 3-8, 12-17) | Dose-dependent effect |  |
| CC[C@H](C)[C@@H]1NC(=O)[C@@H]2CSSC[C@H](NC(=O)[C@H](CCCNC(=N)N)NC(=O)[C@@H]3CSSC[C@H](NC1=O)C(=O)N[C@@H]([C@@H](C)O)C(=O)N[C@@H](CCCNC(=N)N)C(=O)NCC(=O)N[C@@H](Cc1ccccc1)C(=O)N3)C(=O)N[C@@H](Cc1c[nH]c3ccccc13)C(=O)N[C@H]1CSSC[C@H](NC(=O)[C@H](Cc3c[nH]c4ccccc34)NC(=O)[C@H](CCCNC(=N)N)NC(=O)[C@H](CCCNC(=N)N)NC(=O)[C@H](CCCNC(=N)N)NC1=O)C(=O)N[C@@H](CCCNC(=N)N)C(=O)N2 (cyclo(CICTRGFCRCWCRRRWCR); disulfide 1-10, 3-8, 12-17) | Dose-dependent effect |  |
| CC(C)C[C@@H]1NC(=O)[C@@H]2CSSC[C@H](NC(=O)[C@H](CCCNC(=N)N)NC(=O)[C@@H]3CSSC[C@H](NC1=O)C(=O)N[C@@H](CCCNC(=N)N)C(=O)N[C@@H](CCCNC(=N)N)C(=O)NCC(=O)N[C@@H](C(C)C)C(=O)N3)C(=O)N[C@@H](Cc1c[nH]c3ccccc13)C(=O)N[C@H]1CSSC[C@H](NC(=O)[C@H](Cc3ccccc3)NC(=O)CNC(=O)[C@H](CCCNC(=N)N)NC(=O)[C@H]([C@@H](C)O)NC1=O)C(=O)N[C@@H](CCCNC(=N)N)C(=O)N2 (cyclo(CLCRRGVCRCWCTRGFCR); disulfide 1-10, 3-8, 12-17) | Dose-dependent effect | IC50 (Lethal factor [2]): 205 nM |
| N=C(N)NCCC[C@@H]1NC(=O)[C@H](CCCNC(=N)N)NC(=O)[C@@H]2CSSC[C@H](NC(=O)[C@H](Cc3c[nH]c4ccccc34)NC(=O)[C@H](CCCNC(=N)N)NC1=O)C(=O)N[C@@H](CCCNC(=N)N)C(=O)N[C@H]1CSSC[C@H](NC(=O)[C@H](CCCNC(=N)N)NC(=O)[C@@H]3CSSC[C@H](NC(=O)[C@H](Cc4c[nH]c5ccccc45)NC1=O)C(=O)N[C@@H](CCCNC(=N)N)C(=O)N[C@@H](CCCNC(=N)N)C(=O)N[C@@H](CCCNC(=N)N)C(=O)N[C@@H](Cc1c[nH]c4ccccc14)C(=O)N3)C(=O)N[C@@H](Cc1c[nH]c3ccccc13)C(=O)N2 (cyclo(CRCWCRRRWCRCWCRRRW); disulfide 1-14, 3-12, 5-10) | Dose-dependent effect | Activity (HeLa): Non-Toxic; IC50 (Lethal factor [4]): 250 nM |
| C[C@@H](O)[C@@H]1NC(=O)[C@@H]2CSSC[C@H](NC(=O)[C@H](Cc3ccccc3)NC(=O)CNC(=O)[C@H](CCCNC(=N)N)NC1=O)C(=O)N[C@@H](CCCNC(=N)N)C(=O)N[C@H]1CSSC[C@H](NC(=O)[C@H](CCCNC(=N)N)NC(=O)[C@@H]3CSSC[C@H](NC(=O)[C@H](Cc4c[nH]c5ccccc45)NC1=O)C(=O)N[C@@H](CCCNC(=N)N)C(=O)N[C@@H](CCCNC(=N)N)C(=O)N[C@@H](CCCNC(=N)N)C(=O)N[C@@H](Cc1c[nH]c4ccccc14)C(=O)N3)C(=O)N[C@@H](Cc1c[nH]c3ccccc13)C(=O)N2 (cyclo(CRCWCRRRWCRCWCTRGF); disulfide 1-14, 3-12, 5-10) | Dose-dependent effect |  |
| C[C@@H](O)[C@@H]1NC(=O)[C@@H]2CSSC[C@H](NC(=O)[C@H](Cc3c[nH]c4ccccc34)NC(=O)CNC(=O)[C@H](CCCNC(=N)N)NC1=O)C(=O)N[C@@H](CCCNC(=N)N)C(=O)N[C@H]1CSSC[C@H](NC(=O)[C@H](CCCNC(=N)N)NC(=O)[C@@H]3CSSC[C@H](NC(=O)[C@H](Cc4c[nH]c5ccccc45)NC1=O)C(=O)N[C@@H](CCCNC(=N)N)C(=O)N[C@@H](CCCNC(=N)N)C(=O)N[C@@H](CCCNC(=N)N)C(=O)N[C@@H](Cc1c[nH]c4ccccc14)C(=O)N3)C(=O)N[C@@H](Cc1c[nH]c3ccccc13)C(=O)N2 (cyclo(CRCWCRRRWCRCWCTRGW); disulfide 1-14, 3-12, 5-10) | Dose-dependent effect |  |
| C[C@@H](O)[C@@H]1NC(=O)[C@@H]2CSSC[C@H](NC(=O)[C@H](Cc3c[nH]c4ccccc34)NC(=O)[C@H](CCCNC(=N)N)NC(=O)[C@H](CCCNC(=N)N)NC1=O)C(=O)N[C@@H](CCCNC(=N)N)C(=O)N[C@H]1CSSC[C@H](NC(=O)[C@H](CCCNC(=N)N)NC(=O)[C@@H]3CSSC[C@H](NC(=O)[C@H](Cc4c[nH]c5ccccc45)NC1=O)C(=O)N[C@@H](CCCNC(=N)N)C(=O)N[C@@H](CCCNC(=N)N)C(=O)N[C@@H](CCCNC(=N)N)C(=O)N[C@@H](Cc1c[nH]c4ccccc14)C(=O)N3)C(=O)N[C@@H](Cc1c[nH]c3ccccc13)C(=O)N2 (cyclo(CRCWCRRRWCRCWCTRRW); disulfide 1-14, 3-12, 5-10) | Dose-dependent effect |  |

From ChEMBL document CHEMBL4007405 (J Med Chem, 2017)
